Reference: ChEMBL document CHEMBL1122384, “Synthesis and evaluation of 24-(isopropyl[75Se]seleno)chol-5-en-3 beta-ol” (J Med Chem, 1983)

Columns and labels:
[1] = system: Rattus norvegicus; assay: Tested for distribution of radioactivity in female rat tissue at 6 hr after intravenous administration in blood; assay type: ADME, organism-based; conditions: in vivo
Procedure, shortened: (§1)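 Female Fischer 344 rats (160–180 g), food and water ad libitum, received 5–10 μCi i.v. via lateral tail vein (1 mL Tween 80–EtOH–saline) under light Et₂O anesthesia. At each time they were anesthetized and decapitated, and organs were rinsed in saline, blotted, weighed and gamma counted. Values are % dose/g, mean and range of 3 rats.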

[2] = system: Rattus norvegicus; assay: Tested for distribution of radioactivity in female rat tissue at 14d ay after intravenous administration in liver; assay type: ADME, organism-based; conditions: in vivo; procedure, shortened: as §1
[3] = system: Rattus norvegicus; assay: Tested for distribution of radioactivity in female rat tissue at 1 hr after intravenous administration in kidney; assay type: ADME, organism-based; conditions: in vivo; procedure, shortened: as §1
[4] = system: Rattus norvegicus; assay: Tested for distribution of radioactivity in female rat tissue at 7 day after intravenous administration in blood; assay type: ADME, organism-based; conditions: in vivo, 168 h
Procedure, shortened: (§2)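 Female Fischer 344 rats (160–180 g), food and water ad libitum. Se-75-labeled steroid dissolved in EtOH, formulated in Tween 80–EtOH–saline; 5–10 μCi in 1 mL injected into a lateral tail vein under light Et₂O anesthesia. At each time point, 3 rats killed by decapitation under Et₂O. Organs rinsed with saline, blotted, weighed and gamma counted. Values are % dose/g, mean and range.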

[5] = system: Rattus norvegicus; assay: Tested for distribution of radioactivity in female rat tissue at 7 day after intravenous administration in liver; assay type: ADME, organism-based; conditions: in vivo, 168 h; procedure, shortened: as §2
[6] = Adrenal/Tissue ratio calculated from percent dose per gram of tissue determined after 1 day intravenous administration from pancreas; assay type: functional
Procedure, shortened: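 Female Fischer 344 rats (160–180 g), food and water ad libitum, lightly anaesthetized with Et2O. [75Se]-labelled steroid was given in Tween 80–EtOH–saline, 5–10 μCi, by lateral tail-vein injection. Rats were killed by decapitation under Et2O; organs were rinsed, blotted, weighed and gamma-counted. Adrenal/tissue ratio is from % dose/g, mean of three rats per time point.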

[7] = system: Rattus norvegicus; assay: Tested for distribution of radioactivity in female rat tissue at 3 day after intravenous administration in ovaries; assay type: ADME, organism-based; conditions: in vivo, 72 h; procedure, shortened: as §1
[8] = Adrenal/Tissue ratio calculated from percent dose per gram of tissue determined after 1 day intravenous administration from ovaries; assay type: functional
Procedure, shortened: (§3)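 Female Fischer 344 rats (160–180 g), fed ad libitum. Steroid dissolved in EtOH, formulated in Tween 80–EtOH–saline, 5–10 μCi in 1 mL given into a lateral tail vein under light Et₂O anesthesia. Organs removed 1 day post-injection, rinsed, blotted, weighed and gamma counted, 3 rats per time point. Ratios taken from adrenal vs tissue % dose/g.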

[9] = system: Rattus norvegicus; assay: Tested for distribution of radioactivity in female rat tissue at 14d ay after intravenous administration in kidney; assay type: ADME, organism-based; conditions: in vivo; procedure, shortened: as §1
[10] = system: Rattus norvegicus; assay: Tested for distribution of radioactivity in female rat tissue at 14d ay after intravenous administration in adrenal; assay type: ADME, organism-based; conditions: in vivo; procedure, shortened: as §1
[11] = system: Rattus norvegicus; assay: Tested for distribution of radioactivity in female rat tissue at 7 day after intravenous administration in ovaries; assay type: ADME, organism-based; conditions: in vivo, 168 h; procedure, shortened: as §2
[12] = system: Rattus norvegicus; assay: Tested for distribution of radioactivity in female rat tissue at 3 day after intravenous administration in adrenal; assay type: ADME, organism-based; conditions: in vivo, 72 h; procedure, shortened: as §1
[13] = system: Rattus norvegicus; assay: Tested for distribution of radioactivity in female rat tissue at 14d ay after intravenous administration in ovaries; assay type: ADME, organism-based; conditions: in vivo; procedure, shortened: as §1
[14] = system: Rattus norvegicus; assay: Tested for distribution of radioactivity in female rat tissue at 24 hr r after intravenous administration in adrenal; assay type: ADME, organism-based; conditions: in vivo; procedure, shortened: as §1
[15] = Adrenal/Tissue ratio calculated from percent dose per gram of tissue determined after 1 day intravenous administration from liver; assay type: functional; procedure, shortened: as §3
[16] = species on record: Homo sapiens; assay: Adsorbed radiation dose value was calculated to human small intestine; assay type: functional
Procedure, shortened: (§4)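 Human absorbed radiation dose estimated by the standard MIRD method from rat tissue distribution (% dose/g, 1 h–21 days) and excretion data. Excretion came from three individually caged female rats, with urine and feces collected daily over 21 days.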

[17] = species on record: Homo sapiens; assay: Adsorbed radiation dose value was calculated to human liver; assay type: functional; procedure, shortened: as §4
[18] = Adrenal/Tissue ratio calculated from percent dose per gram of tissue determined after 1 day intravenous administration from lung; assay type: functional; procedure, shortened: as §3
[19] = system: Rattus norvegicus; assay: Tested for distribution of radioactivity in female rat tissue at 1 hr after intravenous administration in adrenal; assay type: ADME, organism-based; conditions: in vivo; procedure, shortened: as §1
[20] = system: Rattus norvegicus; assay: Tested for distribution of radioactivity in female rat tissue at 7 day after intravenous administration in kidney; assay type: ADME, organism-based; conditions: in vivo, 168 h; procedure, shortened: as §2
[21] = system: Rattus norvegicus; assay: Tested for distribution of radioactivity in female rat tissue at 18 hr after intravenous administration in adrenal; assay type: ADME, organism-based; conditions: in vivo; procedure, shortened: as §1
[22] = species on record: Homo sapiens; assay: Adsorbed radiation dose value was calculated to human adrenals; assay type: functional, Adrenal gland; procedure, shortened: as §4
[23] = system: Rattus norvegicus; assay: Tested for distribution of radioactivity in female rat tissue at 6 hr after intravenous administration in ovaries; assay type: ADME, organism-based; conditions: in vivo; procedure, shortened: as §2
[24] = system: Rattus norvegicus; assay: Tested for distribution of radioactivity in female rat tissue at 18 hr after intravenous administration in kidney; assay type: ADME, organism-based; conditions: in vivo; procedure, shortened: as §1
[25] = system: Rattus norvegicus; assay: Tested for distribution of radioactivity in female rat tissue at 6 hr after intravenous administration in liver; assay type: ADME, organism-based; conditions: in vivo; procedure, shortened: as §1
[26] = system: Rattus norvegicus; assay: Tested for distribution of radioactivity in female rat tissue at 1 hr after intravenous administration in ovaries; assay type: ADME, organism-based; conditions: in vivo; procedure, shortened: as §1
[27] = system: Rattus norvegicus; assay: Tested for distribution of radioactivity in female rat tissue at 6 hr after intravenous administration in kidney; assay type: ADME, organism-based; conditions: in vivo; procedure, shortened: as §1
[28] = system: Rattus norvegicus; assay: Tested for distribution of radioactivity in female rat tissue at 24 hr r after intravenous administration in liver; assay type: ADME, organism-based; conditions: in vivo; procedure, shortened: as §1
[29] = system: Rattus norvegicus; assay: Tested for distribution of radioactivity in female rat tissue at 7 day after intravenous administration in adrenal; assay type: ADME, organism-based; conditions: in vivo, 168 h; procedure, shortened: as §2
[30] = Adrenal/Tissue ratio calculated from percent dose per gram of tissue determined after 1 day intravenous administration from blood; assay type: functional; procedure, shortened: as §3
[31] = species on record: Homo sapiens; assay: Adsorbed radiation dose value was calculated to human ovaries; assay type: functional, Female gonad; procedure, shortened: as §4
[32] = system: Rattus norvegicus; assay: Tested for distribution of radioactivity in female rat tissue at 24 hr r after intravenous administration in kidney; assay type: ADME, organism-based; conditions: in vivo; procedure, shortened: as §1
[33] = system: Rattus norvegicus; assay: Tested for distribution of radioactivity in female rat tissue at 18 hr after intravenous administration in blood; assay type: ADME, organism-based; conditions: in vivo; procedure, shortened: as §1
[34] = species on record: Homo sapiens; assay: Adsorbed radiation dose value was calculated to human spleen; assay type: functional; procedure, shortened: as §4
[35] = system: Rattus norvegicus; assay: Tested for distribution of radioactivity in female rat tissue at 24 hr r after intravenous administration in blood; assay type: ADME, organism-based; conditions: in vivo; procedure, shortened: as §1
[36] = species on record: Homo sapiens; assay: Adsorbed radiation dose value was calculated to human pancreas; assay type: functional; procedure, shortened: as §4
[37] = system: Rattus norvegicus; assay: Tested for distribution of radioactivity in female rat tissue at 24 hr r after intravenous administration in ovaries; assay type: ADME, organism-based; conditions: in vivo; procedure, shortened: as §1
[38] = system: Rattus norvegicus; assay: Tested for distribution of radioactivity in female rat tissue at 3 day after intravenous administration in kidney; assay type: ADME, organism-based; conditions: in vivo, 72 h; procedure, shortened: as §1
[39] = system: Rattus norvegicus; assay: Tested for distribution of radioactivity in female rat tissue at 1 hr after intravenous administration in blood; assay type: ADME, organism-based; conditions: in vivo; procedure, shortened: as §1
[40] = species on record: Homo sapiens; assay: Adsorbed radiation dose value was calculated to human total body; assay type: functional; procedure, shortened: as §4
[41] = Adrenal/Tissue ratio calculated from percent dose per gram of tissue determined after 1 day intravenous administration from spleen; assay type: functional; procedure, shortened: as §3
[42] = species on record: Homo sapiens; assay: Adsorbed radiation dose value was calculated to human kidney; assay type: functional; procedure, shortened: as §4
[43] = species on record: Homo sapiens; assay: Adsorbed radiation dose value was calculated to human lungs; assay type: functional; procedure, shortened: as §4
[44] = Adrenal/Tissue ratio calculated from percent dose per gram of tissue determined after 1 day intravenous administration from kidney; assay type: functional; procedure, shortened: as §3
[45] = system: Rattus norvegicus; assay: Tested for distribution of radioactivity in female rat tissue at 21 day after intravenous administration in kidney; assay type: ADME, organism-based; conditions: in vivo, 504 h; procedure, shortened: as §1
[46] = system: Rattus norvegicus; assay: Tested for distribution of radioactivity in female rat tissue at 1 hr after intravenous administration in liver; assay type: ADME, organism-based; conditions: in vivo; procedure, shortened: as §1
[47] = system: Rattus norvegicus; assay: Tested for distribution of radioactivity in female rat tissue at 18 hr after intravenous administration in ovaries; assay type: ADME, organism-based; conditions: in vivo; procedure, shortened: as §1
[48] = system: Rattus norvegicus; assay: Tested for distribution of radioactivity in female rat tissue at 18 hr after intravenous administration in liver; assay type: ADME, organism-based; conditions: in vivo; procedure, shortened: as §1
[49] = system: Rattus norvegicus; assay: Tested for distribution of radioactivity in female rat tissue at 21 day after intravenous administration in blood; assay type: ADME, organism-based; conditions: in vivo, 504 h; procedure, shortened: as §1
[50] = system: Rattus norvegicus; assay: Tested for distribution of radioactivity in female rat tissue at 3 day after intravenous administration in blood; assay type: ADME, organism-based; conditions: in vivo, 72 h; procedure, shortened: as §1
[51] = system: Rattus norvegicus; assay: Tested for distribution of radioactivity in female rat tissue at 6 hr after intravenous administration in adrenal; assay type: ADME, organism-based; conditions: in vivo; procedure, shortened: as §1
[52] = system: Rattus norvegicus; assay: Tested for distribution of radioactivity in female rat tissue at 21 day after intravenous administration in liver; assay type: ADME, organism-based; conditions: in vivo, 504 h; procedure, shortened: as §1
[53] = system: Rattus norvegicus; assay: Tested for distribution of radioactivity in female rat tissue at 21 day after intravenous administration in adrenal; assay type: ADME, organism-based; conditions: in vivo, 504 h; procedure, shortened: as §1
[54] = system: Rattus norvegicus; assay: Tested for distribution of radioactivity in female rat tissue at 3 day after intravenous administration in liver; assay type: ADME, organism-based; conditions: in vivo, 72 h; procedure, shortened: as §1
[55] = system: Rattus norvegicus; assay: Tested for distribution of radioactivity in female rat tissue at 14d ay after intravenous administration in blood; assay type: ADME, organism-based; conditions: in vivo; procedure, shortened: as §1
[56] = system: Rattus norvegicus; assay: Tested for distribution of radioactivity in female rat tissue at 21 day after intravenous administration in ovaries; assay type: ADME, organism-based; conditions: in vivo, 504 h; procedure, shortened: as §1

Dose/g [1]: 2.08%
Dose/g [2]: 0.5%
Dose/g [3]: 1.31%
Dose/g [4]: 0.26%
Dose/g [5]: 0.68%
Dose/g [7]: 3.81%
Dose/g [9]: 0.91%
Dose/g [10]: 18.23%
Dose/g [11]: 3.82%
Dose/g [12]: 32.32%
Dose/g [13]: 2.83%
Dose/g [14]: 47.75%
Dose/g [19]: 15.65%
Dose/g [20]: 1.34%
Dose/g [21]: 42.97%
Dose/g [23]: 4.95%
Dose/g [24]: 1.87%
Dose/g [25]: 4.93%
Dose/g [26]: 2.24%
Dose/g [27]: 1.69%
Dose/g [28]: 1.76%
Dose/g [29]: 29.5%
Dose/g [32]: 1.59%
Dose/g [33]: 1%
Dose/g [35]: 0.71%
Dose/g [37]: 5.29%
Dose/g [38]: 1.48%
Dose/g [39]: 3.97%
Dose/g [45]: 0.64%
Dose/g [46]: 6.73%
Dose/g [47]: 6.12%
Dose/g [48]: 2.78%
Dose/g [49]: 0.11%
Dose/g [50]: 0.38%
Dose/g [51]: 35.61%
Dose/g [52]: 0.34%
Dose/g [53]: 15.22%
Dose/g [54]: 0.99%
Dose/g [55]: 0.16%
Dose/g [56]: 2.52%
Compound: CC(C)[Se]CCC[C@H](C)[C@H]1CC[C@H]2[C@@H]3CC=C4C[C@@H](O)CC[C@]4(C)[C@H]3CC[C@]12C
Ratio [6]: 46.4
Ratio [8]: 9
Ratio [15]: 27.1
Dose [16]: 3.5 rd mCi-1
Dose [17]: 3.7 rd mCi-1
Ratio [18]: 10.9
Dose [22]: 30 rd mCi-1
Ratio [30]: 67.3
Dose [31]: 5.9 rd mCi-1
Dose [34]: 3.4 rd mCi-1
Dose [36]: 3.4 rd mCi-1
Dose [40]: 1.8 rd mCi-1
Ratio [41]: 19.2
Dose [42]: 3.8 rd mCi-1
Dose [43]: 3.2 rd mCi-1
Ratio [44]: 30
